According to ChEMBL document CHEMBL1122092, “Synthesis of some potential antihypertensive phthalazinyl- and quinoxalinylguanidines” (J Med Chem, 1982):

What was measured:
Rattus norvegicus [1] = assay: Percent change of mean arterial blood pressure in conscious DOCA Hypertensive rat at 3 hour, after administration of dose 10 mL (mg/kg po); assay type: functional
How it was run: (§1)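 Male DOCA (metacorticoid) hypertensive rats, conscious, with an aortic catheter implanted under halothane anaesthesia at least 48 h beforehand. Fasted 18 h, then dosed orally; saline vehicle 10 mL. Blood pressure recorded via pressure transducer with minimal restraint; a tachograph triggered by the pulse gave heart rate. Percent change from pre-dose control read at 1, 2, 3, 5 and 22 h.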

Rattus norvegicus [2] = assay: Percent change of mean arterial blood pressure in conscious DOCA Hypertensive rat at 2 hour, after administration of dose 10 mL (mg/kg po); assay type: functional; how it was run: as §1
Rattus norvegicus [3] = assay: Percent change of mean arterial blood pressure in conscious DOCA Hypertensive rat at 22 hour, after administration of dose 10 mL (mg/kg po); assay type: functional; how it was run: as §1
Rattus norvegicus [4] = assay: Percent change of heart rate in conscious DOCA Hypertensive rat at 3 hour after administration of dose of 10 mL (mg/kg po); assay type: functional; how it was run: as §1
Rattus norvegicus [5] = assay: Percent change of mean arterial blood pressure in conscious DOCA Hypertensive rat at 5 hour, after administration of dose 10 mL (mg/kg po); assay type: functional; how it was run: as §1
Rattus norvegicus [6] = assay: Percent change of heart rate in conscious DOCA Hypertensive rat at 1 hour after administration of dose of 10 mL (mg/kg po); assay type: functional; how it was run: as §1
Rattus norvegicus [7] = assay: Percent change of heart rate in conscious DOCA Hypertensive rat at 2 hour after administration of dose of 10 mL (mg/kg po); assay type: functional; how it was run: as §1
Rattus norvegicus [8] = assay: Percent change of mean arterial blood pressure in conscious DOCA Hypertensive rat at 1 hour, after administration of dose 10 mL (mg/kg po); assay type: functional; how it was run: as §1
Rattus norvegicus [9] = assay: Percent change of heart rate in conscious DOCA Hypertensive rat at 22 hour after administration of dose of 10 mL (mg/kg po); assay type: functional; how it was run: as §1
Rattus norvegicus [10] = assay: Percent change of heart rate in conscious DOCA Hypertensive rat at 5 hour after administration of dose of 10 mL (mg/kg po); assay type: functional; how it was run: as §1
Rattus norvegicus [11] = assay: In vivo threshold intravenous dose required to cause reversal of clonidine on hypogastric nerves in pithed rat; assay type: functional, Hypogastric nerve
How it was run: (§2)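 Pithed rats given clonidine 30 μg/kg iv, which acts presynaptically (hypogastric nerve response) and postsynaptically (pressor response). Test agents were then injected iv to find the threshold dose reversing each clonidine action. Five rats per drug.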

Rattus norvegicus [12] = assay: In vivo threshold intravenous dose required to cause reversal of clonidine on blood pressure in pithed rat; assay type: functional; how it was run: as §2
[13] = target: Adrenergic receptor alpha; assay: In vitro presynaptic antagonist activity against Alpha adrenergic receptor in rat vas deferens; assay type: functional, tissue-based
How it was run: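 Rat vas deferens under 0.1 Hz stimulation; cumulative clonidine concentration-response curves run with increasing concentrations of test agent to gauge presynaptic α-antagonism; pA2 reported. Mean of three experiments ± SEM.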

[14] = target: Adrenergic receptor alpha; assay: In vitro postsynaptic antagonist activity against Alpha adrenergic receptor in rat anococcygeus muscle; assay type: functional, tissue-based
How it was run: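 Rat anococcygeus muscle; cumulative noradrenaline concentration-response curves obtained as control and again with increasing concentrations of test agent present; postsynaptic α-antagonism expressed as pA2. Mean of three experiments ± SEM.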

Row | Structure (SMILES) | Change (Rattus norvegicus [1]) [%] | Change (Rattus norvegicus [2]) [%] | Change (Rattus norvegicus [3]) [%] | Change (Rattus norvegicus [4]) [%] | Change (Rattus norvegicus [5]) [%] | Change (Rattus norvegicus [6]) [%] | Change (Rattus norvegicus [7]) [%] | Change (Rattus norvegicus [8]) [%] | Change (Rattus norvegicus [9]) [%] | Change (Rattus norvegicus [10]) [%] | Dose (Rattus norvegicus [11]) [mg/kg] | Dose (Rattus norvegicus [12]) [mg/kg] | pA2 [13] | pA2 [14]
1 | NNc1nncc2ccccc12 [HYDRALAZINE] | -44 | -45 | -15 | 2 | -39 | -5 | -1 | -47 | 8 | 11 | – | – | – | –
2 | N=C(N)Nc1nncc2ccccc12 | -24 | -20 | 4 | 7 | -20 | 2 | -14 | -22 | 3 | 1 | 3 | 1 | 5.7 | 4.9
3 | c1ccc2c(NC3=NCCN3)nncc2c1 | – | – | – | – | – | – | – | – | – | – | 3 | 0.3 | 6 | 4.8
4 | CCCC/N=C(\N)Nc1nncc2ccccc12 | -12 | -10 | 8 | 21 | -9 | 14 | 19 | -10 | 11 | 18 | 1 | 1 | 6.6 | 5.2
5 | CCCC/N=C(/N)Nc1nc2ccccc2nc1C | 0 | -5 | 20 | -5 | 5 | 3 | -2 | -3 | 2 | -4 | >1 | >1 | 6.3 | < 5.5
6 | Cc1ccc(N(CC2=NCCN2)c2cccc(O)c2)cc1 [PHENTOLAMINE] | -33 | -34 | 6 | 18 | -22 | 21 | 22 | -41 | 7 | 11 | 0.03 | 0.03 | – | –
7 | CNc1nnc2c3ccccc3cnn12 | -12 | -13 | 4 | -25 | -5 | -23 | -25 | -12 | -10 | -25 | – | – | – | –
8 | Nc1nnc2c3ccccc3cnn12 | -20 | -19 | -3 | 6 | -23 | 8 | 7 | -14 | 7 | 2 | – | – | – | –
